# Results from ChEMBL document CHEMBL1124606, “Benzo- and pyrido-1,4-oxazepin-5-ones and -thiones: synthesis and structure-activity relationships of a new series of H1 antihistamines” (1989).
# What was measured:
# [1] = test system: Cavia porcellus; test: Histamine induced lethality, at 60-min pretreatment time when 3 mg/kg compound was administered perorally in guinea pigs; assay type: functional; settings: route oral
# [2] = test system: Cavia porcellus; test: Histamine induced lethality, at 60-min pretreatment time when 1 mg/kg compound was administered perorally in guinea pigs; assay type: functional; settings: route oral
# [3] = test system: Cavia porcellus; test: Histamine induced lethality, at 30-min pretreatment time when 30 mg/kg compound was administered intra peritoneally in guinea pigs; assay type: functional
# [4] = test system: Cavia porcellus; test: Histamine induced lethality, at 60-min pretreatment time when 0.3 mg/kg compound was administered perorally in guinea pigs; assay type: functional; settings: route oral
# [5] = species: Cavia porcellus; test: Effective dose that protects guinea pigs against histamine induced lethality, at 1 hour pretreatment time; assay type: functional
# Procedure, shortened: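 Survival at 24 h after challenge was scored as protection. Groups of 5–10 animals per treatment; ED50 was calculated by the Litchfield–Wilcoxon method or by computer probit analysis.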
# [6] = target: Histamine H1 receptor (Cavia porcellus) (UniProt P31389); test: Histamine induced lethality, at 30-min pretreatment time of 3 mg/kg i.p. in guinea pigs.; assay type: functional, organism-based; set-up: dose 3 mg/kg; settings: at 3 mg/kg
# [7] = target: Histamine H1 receptor (Cavia porcellus) (UniProt P31389); test: Histamine induced lethality, at 60-min pretreatment time of 0.1 mg/kg p.o. in guinea pigs.; assay type: functional, organism-based; set-up: dose 0.1 mg/kg; settings: at 0.1 mg/kg
# Histamine H1 receptor (Cavia porcellus), sequence (P31389 whole entry): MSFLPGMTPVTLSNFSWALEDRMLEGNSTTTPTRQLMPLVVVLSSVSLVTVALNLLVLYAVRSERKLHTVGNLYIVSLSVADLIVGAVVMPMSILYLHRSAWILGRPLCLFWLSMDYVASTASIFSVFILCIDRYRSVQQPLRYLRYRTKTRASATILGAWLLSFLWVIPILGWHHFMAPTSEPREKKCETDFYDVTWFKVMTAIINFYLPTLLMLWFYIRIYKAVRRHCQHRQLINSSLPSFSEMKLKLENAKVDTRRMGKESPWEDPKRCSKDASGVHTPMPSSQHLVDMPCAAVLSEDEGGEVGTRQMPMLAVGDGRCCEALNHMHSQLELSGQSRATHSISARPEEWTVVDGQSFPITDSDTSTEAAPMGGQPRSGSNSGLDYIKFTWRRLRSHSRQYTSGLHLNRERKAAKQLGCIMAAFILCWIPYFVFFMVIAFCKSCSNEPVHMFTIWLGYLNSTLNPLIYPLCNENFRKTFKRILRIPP
structure (smiles),measurement,setting,value
CN(CCC1CN(C)C(=S)c2cc(Br)cnc2O1)Cc1ccccc1 (stereo unspecified),survival at 3 mg/kg,[1],100%
same,survival at 1 mg/kg,[2],0%
CN(C)CCC1CN(C)C(=O)c2c(Cl)cncc2O1 (stereo unspecified),survival at 30 mg/kg,[3],0%
CN(C)CCC1CN(C)C(=O)c2cc(Cl)ccc2O1 (stereo unspecified),survival at 3 mg/kg,[1],40%
same,survival at 0.3 mg/kg,[4],0%
same,survival at 1 mg/kg,[2],33%
CCN(CC)CCC1CN(C)C(=S)c2cc(Cl)cnc2O1 (stereo unspecified),survival at 3 mg/kg,[1],100%
same,ED50,[5],0.39 mg/kg
same,survival at 0.3 mg/kg,[4],20%
CC(CC1CN(C)C(=O)c2cccnc2O1)N(C)C (stereo unspecified),survival at 30 mg/kg,[3],100%
same,Survival,[6],0%
Cc1nc2c(cc1Cl)C(=S)N(C)CC(CCN1CCC1)O2 (stereo unspecified),Survival,[7],67%
same,survival at 0.3 mg/kg,[4],67%
CN1CC(CCNC2CCC2)Oc2ncccc2C1=S (stereo unspecified),survival at 30 mg/kg,[3],0%
CN(CCC1CN(C)C(=S)c2cccnc2O1)Cc1ccc(C(C)(C)C)cc1 (stereo unspecified),survival at 3 mg/kg,[1],100%
same,survival at 0.3 mg/kg,[4],0%
same,survival at 1 mg/kg,[2],40%
S=C1c2ccccc2OC(CCN2CCOCC2)CN1Cc1ccccc1 (stereo unspecified),survival at 30 mg/kg,[3],0%
CNCCC1CN(C)C(=S)c2cc(Cl)cnc2O1 (stereo unspecified),survival at 3 mg/kg,[1],100%
same,survival at 0.3 mg/kg,[4],0%
CCCCN(CCCC)CCC1CN(C)C(=S)c2cccnc2O1 (stereo unspecified),survival at 30 mg/kg,[3],100%
same,Survival,[6],33%
CN(C)CCC1CN(C)C(=S)c2cc(N)ccc2O1 (stereo unspecified),survival at 3 mg/kg,[1],100%
same,survival at 1 mg/kg,[2],0%
CN(C)CCCOc1ncccc1C(=S)N(C)C,survival at 30 mg/kg,[3],0%
CN(C)CCC1CN(C)C(=O)c2c(cncc2N(C)C)O1 (stereo unspecified),survival at 30 mg/kg,[3],0%
CN1CC(CC[N+](C)(C)C)Oc2ncccc2C1=S (stereo unspecified),survival at 30 mg/kg,[3],100%
same,Survival,[6],0%
CN(CCC1CN(C)C(=S)c2cc(Cl)cnc2O1)Cc1ccccc1 (stereo unspecified),survival at 3 mg/kg,[1],100%
same,ED50,[5],0.9 mg/kg
same,survival at 0.3 mg/kg,[4],60%
CCN1CC(CCN(C)C)Oc2ncccc2C1=S (stereo unspecified),survival at 3 mg/kg,[1],100%
same,survival at 1 mg/kg,[2],33%
Cc1nc2c(cc1Cl)C(=S)N(C)CC(CCN(C)C)O2 (stereo unspecified),Survival,[7],67%
same,survival at 0.3 mg/kg,[4],67%
CN(C)CCC1CN=C(S)c2cccnc2O1 (stereo unspecified),survival at 3 mg/kg,[1],100%
same,survival at 0.3 mg/kg,[4],0%
same,survival at 1 mg/kg,[2],33%
CN(C)CC1CN(C)C(=S)c2cccnc2O1 (stereo unspecified),survival at 30 mg/kg,[3],0%
CN1CC(CCCN)Oc2ncccc2C1=O (stereo unspecified),survival at 30 mg/kg,[3],100%
same,Survival,[6],0%
CN(C)CCC1CN(C)C(=S)c2cc(-c3ccccc3)cnc2O1 (stereo unspecified),survival at 3 mg/kg,[1],100%
same,survival at 0.3 mg/kg,[4],0%
same,survival at 1 mg/kg,[2],100%
CN(C)CCC1CN(C)C(=O)c2ccccc2O1 (stereo unspecified),survival at 30 mg/kg,[3],62%
CN(CCC1CN(C)C(=S)c2cccnc2O1)Cc1ccccc1 (stereo unspecified),survival at 3 mg/kg,[1],100%
same,survival at 1 mg/kg,[2],0%
CN1CC(CCn2ccnc2)Oc2ncccc2C1=S (stereo unspecified),survival at 30 mg/kg,[3],100%
same,Survival,[6],0%
CCN(CC)CCC1CN(C)C(=S)c2cccnc2O1 (stereo unspecified),survival at 3 mg/kg,[1],67%
same,survival at 1 mg/kg,[2],33%
CN(C)CCC1CN(C)C(=O)c2cccnc2O1 (stereo unspecified),survival at 3 mg/kg,[1],100%
same,ED50,[5],1.05 mg/kg
same,survival at 1 mg/kg,[2],20%
CN(C)CCOc1ncccc1C(=S)N(C)C,survival at 30 mg/kg,[3],0%
CC(=O)Nc1ccc2c(c1)C(=S)N(C)CC(CCN(C)C)O2 (stereo unspecified),survival at 3 mg/kg,[1],100%
same,survival at 0.3 mg/kg,[4],0%
CN(C)CCCC1CN(C)C(=O)c2cccnc2O1 (stereo unspecified),survival at 30 mg/kg,[3],100%
same,Survival,[6],0%
CN1CC(CCNC2CC2)Oc2ncccc2C1=S (stereo unspecified),survival at 30 mg/kg,[3],0%
CN(C)CCC1CN(C)C(=O)c2cnc3cc(C(F)(F)F)ccc3c2O1 (stereo unspecified),survival at 30 mg/kg,[3],100%
same,Survival,[6],0%
CN1CCN(CCC2CN(C)C(=S)c3cccnc3O2)CC1 (stereo unspecified),survival at 30 mg/kg,[3],100%
same,Survival,[6],0%
CN(C)CCC1CN(C)C(=O)c2cnc3ccccc3c2O1 (stereo unspecified),survival at 30 mg/kg,[3],33%
CN1CC(CCN2CCC2)Oc2ccc(Cl)cc2C1=S (stereo unspecified),Survival,[7],40%
same,ED50,[5],0.12 mg/kg
same,survival at 0.3 mg/kg,[4],100%
CN(C)CCC1(C)CN(C)C(=O)c2cccnc2O1 (stereo unspecified),survival at 3 mg/kg,[1],67%
same,ED50,[5],0.45 mg/kg
same,survival at 0.3 mg/kg,[4],67%
O=C1c2ccccc2OC(CCN2CCOCC2)CN1Cc1ccccc1 (stereo unspecified),survival at 30 mg/kg,[3],0%
CN1CC(CCN2CC=CC2)Oc2ncccc2C1=S (stereo unspecified),survival at 3 mg/kg,[1],100%
same,survival at 1 mg/kg,[2],0%
CN1CC(CCCN)Oc2ncccc2C1=S (stereo unspecified),survival at 30 mg/kg,[3],67%
CN(C)CCC1CN(C)C(=S)c2cc(F)ccc2O1 (stereo unspecified),survival at 3 mg/kg,[1],100%
same,survival at 0.3 mg/kg,[4],0%
same,survival at 1 mg/kg,[2],20%
CN(C)CC1CN(C)C(=O)c2cccnc2O1 (stereo unspecified),survival at 30 mg/kg,[3],0%
CN1CC(CCN2CCCC2)Oc2ncc(Cl)cc2C1=S (stereo unspecified),Survival,[7],40%
same,ED50,[5],0.12 mg/kg
same,survival at 0.3 mg/kg,[4],100%
CN(C)CCC1CNC(=O)c2cccnc2O1 (stereo unspecified),survival at 3 mg/kg,[1],67%
same,survival at 1 mg/kg,[2],0%
CN(C)CCC1CN(C)C(=S)c2ccncc2O1 (stereo unspecified),survival at 0.3 mg/kg,[4],0%
same,survival at 1 mg/kg,[2],100%
CN(C)CCC1CN(Cc2ccccc2)C(=S)c2cccnc2O1 (stereo unspecified),survival at 3 mg/kg,[1],100%
same,survival at 1 mg/kg,[2],0%
CN1CC(CCN2CCOCC2)Oc2ncccc2C1=S (stereo unspecified),survival at 30 mg/kg,[3],100%
same,Survival,[6],0%
COc1ccc(CN(C)CCC2CN(C)C(=S)c3cccnc3O2)cc1 (stereo unspecified),survival at 3 mg/kg,[1],67%
same,survival at 1 mg/kg,[2],0%
CCN1CC(CCN(C)C)N(C)c2ccccc2C1=O (stereo unspecified),survival at 30 mg/kg,[3],0%
CC(CN(C)C)C1CN(C)C(=S)c2cccnc2O1 (stereo unspecified),survival at 30 mg/kg,[3],100%
same,Survival,[6],0%
CC(CN(C)C)C1CN(C)C(=O)c2cccnc2O1 (stereo unspecified),survival at 30 mg/kg,[3],67%
same,Survival,[6],0%
CN1CC(CCN(Cc2ccccc2)Cc2ccccc2)Oc2ncccc2C1=S (stereo unspecified),survival at 30 mg/kg,[3],0%
CN1CC(CCn2cccn2)Oc2ncccc2C1=S (stereo unspecified),survival at 30 mg/kg,[3],33%
CN1CC(CCN2CCCCC2)Oc2ncccc2C1=S (stereo unspecified),survival at 30 mg/kg,[3],100%
same,Survival,[6],0%
CN(C)CCCC1CN(C)C(=S)c2cccnc2O1 (stereo unspecified),survival at 30 mg/kg,[3],100%
same,Survival,[6],33%
CN1CC(CCN2CCOCC2)Oc2ccccc2C1=S (stereo unspecified),survival at 30 mg/kg,[3],50%
CN(C)CCC1CN(C)C(=S)c2cc([N+](=O)[O-])ccc2O1 (stereo unspecified),survival at 3 mg/kg,[1],67%
same,survival at 0.3 mg/kg,[4],33%
